Values after ≈ are worked out from the molar mass of the structure shown.
Key:
Staphylococcus aureus [1] = test: In vivo activity against experimental infections in mice Staphylococcus aureus X1 when administered orally; type: functional; details: po
Staphylococcus aureus [2] = test: In vivo activity against experimental infections in mice Staphylococcus aureus X1 when administered sc; type: functional
Streptococcus [3] = test: In vitro antimicrobial activity against aerobic bacteria Streptococcus B 14; type: functional
Streptococcus [4] = test: In vitro antimicrobial activity against aerobic bacteria Streptococcus B 8; type: functional
Streptococcus [5] = test: In vitro antimicrobial activity against aerobic bacteria Streptococcus C 24; type: functional
Streptococcus [6] = test: In vitro antimicrobial activity against aerobic bacteria Streptococcus D 8043; type: functional
Streptococcus [7] = test: In vitro antimicrobial activity against aerobic bacteria Streptococcus D 9960; type: functional
Streptococcus [8] = test: In vitro antimicrobial activity against aerobic bacteria Streptococcus G Kruder; type: functional; details: Streptococcus; read-out: MIC
[9] = tested on: Staphylococcus epidermidis; test: In vitro antimicrobial activity against aerobic bacteria Streptococcus epi 270; type: functional
Staphylococcus aureus [10] = test: In vitro antimicrobial activity against Staphylococcus aureus X1; type: functional
Staphylococcus aureus [11] = test: In vitro antimicrobial activity against aerobic bacteria Staphylococcus aureus 513E; type: functional
Staphylococcus aureus [12] = test: In vitro antimicrobial activity against aerobic bacteria Staphylococcus aureus V140,; type: functional
Staphylococcus aureus [13] = test: In vitro antimicrobial activity against aerobic bacteria Staphylococcus aureus V41; type: functional
Staphylococcus aureus [14] = test: In vitro antimicrobial activity against aerobic bacteria Staphylococcus aureus X400; type: functional
Streptococcus pneumoniae [15] = test: In vivo activity against experimental infections in mice Streptococcus pneumoniae park when administered orally; type: functional; details: po
Streptococcus pneumoniae [16] = test: In vivo activity against experimental infections in mice Streptococcus pneumoniae park when administered sc; type: functional
Streptococcus pneumoniae [17] = test: In vitro antimicrobial activity against aerobic bacteria Streptococcus pneumoniae B1-438; type: functional, streptococcus pneum
Streptococcus pyogenes [18] = test: In vivo effective dose against experimental infections in rodent caused by Streptococcus pyogenes C203 when administered sc; type: functional
Streptococcus sanguinis = test: In vitro antimicrobial activity against aerobic bacteria Streptococcus sanguis MX132; type: functional
Streptococcus pneumoniae [19] = test: In vitro antimicrobial activity against Streptococcus pneumoniae; type: functional
[20] = tested on: Staphylococcus epidermidis; test: In vitro antimicrobial activity against Staphylococcus epidermidis EPI1; type: functional
[21] = tested on: Staphylococcus epidermidis; test: In vitro antimicrobial activity against aerobic bacteria Streptococcus epi 222; type: functional
Enterococcus faecium = test: In vitro antimicrobial activity against Streptococcus faecium X66; type: functional, streptococcus fae-cium
Streptococcus pyogenes [22] = test: In vitro antimicrobial activity against Streptococcus pyogenes C203; type: functional
Streptococcus viridans = test: In vitro antimicrobial activity against aerobic bacteria Streptococcus viridans 9943; type: functional
Streptococcus [23] = test: In vitro antimicrobial activity against aerobic bacteria Streptococcus B 5; type: functional
Staphylococcus aureus [24] = test: In vitro antimicrobial activity against aerobic bacteria Staphylococcus aureus V135; type: functional
Haemophilus influenzae = test: In vitro antimicrobial activity against aerobic bacteria Haemophilus influenzae 465; type: functional
[25] = tested on: Prevotella melaninogenica; test: In vitro antimicrobial activity against anaerobic bacteria bacteroides melaninogenicus 2736; type: functional
[26] = tested on: Fusobacterium necrophorum; test: In vitro antimicrobial activity against anaerobic bacteria usobacterium necrophorum 6054A; type: functional
Mus musculus = test: Peripheral plasma levels in mice after oral administration of 50 mg/kg dose for 0.5 hr; type: functional, organism-based; set-up: dose 50 mg/kg
Outline: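 Mice were given the compound orally and sampled for peripheral plasma at each time point. Plasma was assayed microbiologically against Micrococcus luteus seeded in Antibiotic Medium 1. Inhibition zone sizes were read, and concentrations were calculated from each compound's own standard curve. Each value is the mean of five mice per time point.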

Collinsella aerofaciens = test: In vitro antimicrobial activity against anaerobic bacteria eubacterium aerofaciens 1235; type: functional
Streptococcus [27] = test: In vitro antimicrobial activity against aerobic bacteria Streptococcus D 2041; type: functional
[28] = tested on: Peptostreptococcus anaerobius; test: In vitro antimicrobial activity against anaerobic bacteria eubacterium peptostreptococcus anaerobius 1428,; type: functional
Streptococcus pyogenes [29] = test: In vivo effective dose against experimental infections in rodent caused by Streptococcus pyogenes C203 when administered orally; type: functional; details: po

`CC[C@H]1OC(=O)C[C@@H](O)[C@H](C)[C@@H](O[C@@H]2O[C@H](C)[C@@H](O)[C@H](N(C)C)[C@H]2O)[C@@H](CCOc2ccccc2)C[C@@H](C)C(=O)/C=C/C(C)=C/[C@@H]1CO[C@@H]1O[C@H](C)[C@@H](O)[C@@H](OC)[C@H]1OC` was tested, and the ED50 (Staphylococcus aureus [1]) was 17 mg/kg, the ED50 (Staphylococcus aureus [2]) was 4.2 mg/kg and the MIC (Streptococcus [3]) was 16 mg/L (≈ 18.8 µM). For the same molecule, the MIC (Streptococcus [4]) was 8 mg/L (≈ 9.41 µM), the MIC (Streptococcus [5]) was 0.25 mg/L (≈ 0.294 µM) and the MIC (Streptococcus [6]) was 2 mg/L (≈ 2.35 µM). For the same molecule, the MIC (Streptococcus [7]) was 8 mg/L (≈ 9.41 µM), the MIC (Streptococcus [8]) was 32 mg/L (≈ 37.6 µM) and the MIC [9] was > 128 mg/L. It also gave an MIC (Staphylococcus aureus [10]) of 0.25 mg/L (≈ 0.294 µM), an MIC (Staphylococcus aureus [11]) of 0.25 mg/L (≈ 0.294 µM) and an MIC (Staphylococcus aureus [12]) of 0.25 mg/L (≈ 0.294 µM). The MIC (Staphylococcus aureus [13]) was 0.25 mg/L (≈ 0.294 µM), the MIC (Staphylococcus aureus [14]) was 0.25 mg/L (≈ 0.294 µM) and the ED50 (Streptococcus pneumoniae [15]) was > 50 mg/kg. For the same molecule, the ED50 (Streptococcus pneumoniae [16]) was > 20 mg/kg, the MIC (Streptococcus pneumoniae [17]) was > 128 mg/L and the ED50 (Streptococcus pyogenes [18]) was 5 mg/kg. It also gave an MIC (Streptococcus sanguinis) of 1 mg/L (≈ 1.18 µM), an MIC (Streptococcus pneumoniae [19]) of 1 mg/L (≈ 1.18 µM) and an MIC [20] of 0.25 mg/L (≈ 0.294 µM). It also gave an MIC [21] of 0.12 mg/L (≈ 0.141 µM), an MIC (Enterococcus faecium) of 8 mg/L (≈ 9.41 µM) and an MIC (Streptococcus pyogenes [22]) of 0.12 mg/L (≈ 0.141 µM). The MIC (Streptococcus viridans) was > 128 mg/L, the MIC (Streptococcus [23]) was 4 mg/L (≈ 4.71 µM) and the MIC (Staphylococcus aureus [24]) was 0.25 mg/L (≈ 0.294 µM). The MIC (Haemophilus influenzae) was 16 mg/L (≈ 18.8 µM), the MIC [25] was 1 mg/L (≈ 1.18 µM) and the MIC [26] was 8 mg/L (≈ 9.41 µM). For the same molecule, the Concentration (Mus musculus) was 2.7 µg/mL, the MIC (Collinsella aerofaciens) was 2 mg/L (≈ 2.35 µM) and the MIC (Streptococcus [27]) was 8 mg/L (≈ 9.41 µM). The MIC [28] was < 0.5 mg/L and the ED50 (Streptococcus pyogenes [29]) was 9 mg/kg.
